Measured values reported in ChEMBL document CHEMBL1177716, “Kinesin spindle protein (KSP) inhibitors with 2,3-fused indole scaffolds” (J Med Chem, 2010).
Active and inactive are the calls of the source. No cut-off for these calls is given here.

Assays:
[1] = molecular target: T1, Chromosome-associated kinesin KIF4A (Homo sapiens) (UniProt O95239); experiment: Inhibition of KIF-4 ATPase activity at 20 uM
T1 sequence (whole entry): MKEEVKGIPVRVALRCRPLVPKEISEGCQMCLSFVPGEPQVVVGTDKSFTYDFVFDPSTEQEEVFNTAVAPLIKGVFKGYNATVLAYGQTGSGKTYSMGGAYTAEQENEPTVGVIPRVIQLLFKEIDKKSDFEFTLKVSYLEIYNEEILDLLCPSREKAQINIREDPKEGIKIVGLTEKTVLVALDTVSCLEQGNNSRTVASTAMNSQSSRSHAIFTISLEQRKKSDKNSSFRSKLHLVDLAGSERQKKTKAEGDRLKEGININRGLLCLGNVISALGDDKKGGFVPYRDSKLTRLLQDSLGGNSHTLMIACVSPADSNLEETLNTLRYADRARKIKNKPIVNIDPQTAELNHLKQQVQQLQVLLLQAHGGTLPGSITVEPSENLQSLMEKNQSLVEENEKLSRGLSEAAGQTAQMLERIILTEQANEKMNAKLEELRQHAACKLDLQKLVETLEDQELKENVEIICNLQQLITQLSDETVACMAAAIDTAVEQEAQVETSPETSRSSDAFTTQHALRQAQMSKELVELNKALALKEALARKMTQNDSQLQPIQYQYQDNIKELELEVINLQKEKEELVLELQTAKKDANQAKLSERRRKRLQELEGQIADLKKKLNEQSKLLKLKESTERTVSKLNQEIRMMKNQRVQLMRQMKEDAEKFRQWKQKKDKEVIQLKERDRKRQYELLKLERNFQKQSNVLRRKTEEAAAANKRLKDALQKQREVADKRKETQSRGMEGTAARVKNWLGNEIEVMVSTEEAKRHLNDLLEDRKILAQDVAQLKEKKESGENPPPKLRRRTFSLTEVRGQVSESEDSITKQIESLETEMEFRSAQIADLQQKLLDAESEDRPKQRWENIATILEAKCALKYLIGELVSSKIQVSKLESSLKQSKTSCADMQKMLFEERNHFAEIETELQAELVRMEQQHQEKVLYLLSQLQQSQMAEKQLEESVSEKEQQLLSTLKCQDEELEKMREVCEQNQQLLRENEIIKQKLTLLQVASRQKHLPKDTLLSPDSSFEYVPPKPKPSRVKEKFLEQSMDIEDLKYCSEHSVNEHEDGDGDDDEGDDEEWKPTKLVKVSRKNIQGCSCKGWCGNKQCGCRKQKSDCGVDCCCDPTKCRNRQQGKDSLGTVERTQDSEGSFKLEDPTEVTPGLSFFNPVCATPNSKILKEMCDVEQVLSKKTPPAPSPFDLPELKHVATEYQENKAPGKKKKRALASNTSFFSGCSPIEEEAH

[2] = tested on: Nucleic Acid; experiment: Induction of supercoiled DNA relaxation after 20 mins by agarose gel electrophoresis analysis; format: nucleic-acid assay
[3] = tested on: HeLa; experiment: Cell cycle arrest in human HeLa cells assessed as accumulation at M phase at 36 uM after 20 hrs by DAPI staining relative to taxol; format: functional; details: in the assay text read “at 32 uM” for “at 36 uM”
In short: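 HeLa cells were exposed to compound for 20 h and scored for M-phase arrest. Mitotic index was expressed as a percentage of the induction given by 0.1 μM taxol.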

Structure (SMILES) | inhibition [1] | Activity [2] | Activity [3]
FC(F)(F)c1ccc2c(c1)[nH]c1ccccc12 | inactive | inactive | –
FC(F)(F)c1ccc2[nH]c3ccccc3c2c1 | inactive | inactive | 57%
CC(C)(C)c1ccc2c(c1)[nH]c1ccccc12 | inactive | inactive | 37%
